Results as given in paper PMC3348450 (Investigational New Drugs, 2011).

Assays:
[1] = Treatment-related laboratory abnormalities, phase I Study 1 and Study 2; assay type: in vivo, human; conditions: treatment-related laboratory abnormality; pooled; N = 18
Method in brief: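 Laboratory abnormalities were pooled across 18 Japanese patients with solid tumours from two studies. Patients took the oral test compound in the fed state: 5 mg BID continuous dosing, preceded by single doses in some patients (5 mg; or 5, 7 and 10 mg in Study 2). Dose could be raised to 7 then 10 mg BID, or cut to 3 or 2 mg BID for toxicity.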

thyroid gland = assay: Thyroid function tests; assay type: in vivo, human; conditions: two studies, 18 patients
Method in brief: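 Study 1 measured TSH weekly in cycle 1, then every 2 weeks. Study 2 determined anti-TPO and antithyroglobulin antibody titres at screening, and measured TSH, free T3, free T4 and thyroglobulin weekly in cycle 1, then every 2 weeks. Study 2 also measured total cholesterol and CPK, monitored thyroid tests at every visit, and gave thyroid hormone replacement according to TSH to keep patients euthyroid.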

[2] = cited from earlier work
[3] = Plasma pharmacokinetics of axitinib; assay type: in vivo, human
[4] = system: advanced malignant solid tumors; assay: Preliminary antitumor activity; assay type: in vivo, human; conditions: 11 of 17 evaluable patients who had a target lesion
[5] = Treatment-related adverse events; assay type: in vivo, human
Method in brief: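 Adverse events were graded by CTCAE version 3.0 throughout both studies in 18 Japanese patients on the oral test compound, taken in the fed state. Study 1 gave 5 mg BID continuously, six patients first receiving a single 5-mg dose. Study 2 gave single 5-, 7- and 10-mg doses, then 5 mg BID. Titration was to 7 then 10 mg BID; reduction was to 3 or 2 mg BID.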

[6] = cited from earlier work; remark: listed apart in the source
[7] = cited from earlier work; remark: listed apart in the source
[8] = Study 2 (N = 6), four patients received thyroid hormone replacement therapy
[9] = treatment-related, pooled, N = 18

Question: With `CNC(=O)c1ccccc1Sc1ccc2c(/C=C/c3ccccn3)n[nH]c2c1` [axitinib, Axitinib] as the compound, how does the “ALP increased, all grades” value [1] read?
Answer: Its value is 4 (22) n (%).

Question: What about the “AST increased, all grades” value [1] of the same compound?
Answer: Its value is 4 (22) n (%).

Question: And the “Blood glucose increased, all grades” value [1]?
Answer: Its value is 5 (28) n (%).

Question: What about the “Blood glucose increased, grade 3/4” value [1] of the same compound?
Answer: Its value is 0 n (%).

Question: And the “Hematuria, all grades” value [1]?
Answer: Its value is 7 (39) n (%).

Question: What about the “Lipase increased, all grades” value [1] of the same compound?
Answer: The value was 6 (33) n (%).

Question: What about the “Lipase increased, grade 3/4” value [1] of the same compound?
Answer: Its value is 0 n (%).

Question: And the “Lymphocyte count decreased, all grades” value [1]?
Answer: Its value is 1 (6) n (%).

Question: And the “Lymphocyte count decreased, grade 3/4” value [1]?
Answer: Its value is 0 n (%).

Question: What about the “Neutrophil count decreased, all grades” value [1] of the same compound?
Answer: The value was 3 (17) n (%).

Question: What about the “Neutrophil count decreased, grade 3/4” value [1] of the same compound?
Answer: Its value is 1 (6) n (%).

Question: What about the “Platelet count decreased, all grades” value [1] of the same compound?
Answer: Its value is 6 (33) n (%).

Question: What about the “Platelet count decreased, grade 3/4” value [1] of the same compound?
Answer: The value was 0 n (%).

Question: What about the “Proteinuria, all grades” value [1] of the same compound?
Answer: The value was 9 (50) n (%).

Question: What about the “TSH decreased, all grades” value [1] of the same compound?
Answer: The value was 4 (22) n (%).

Question: And the “TSH increased, all grades” value [1]?
Answer: Its value is 13 (72) n (%).

Question: And the “Patients with elevation of TSH above the upper limit of normal range” value (thyroid gland)?
Answer: The value was 89%.

Question: And the “Plasma exposure, fed state versus shorter fasting durations” value ([2]; 2 h before and 2 h after dosing, and 1 h before and 1 h after dosing)?
Answer: Its value is “no difference in exposure”.

Question: What about the “Plasma exposure, fed state versus overnight fasting state” value ([2]; Western healthy volunteers) of the same compound?
Answer: The value was “lower plasma exposure”.

Question: What about the AUC ([3]; human, plasma, oral, 5 mg) of the same compound?
Answer: Its AUC is 138 ng·h/mL.

Question: What about the Tmax ([3]; human, plasma, oral, 5 mg) of the same compound?
Answer: Its Tmax is 4.04 h.

Question: And the half-life ([3]; human, plasma, oral, 10 mg)?
Answer: The half-life was 4.8 to 5.9 h.

Question: What about the “Time after administration at which plasma concentration reached maximum (Cmax)” value ([3]; single dose 5, 7, 10 mg, Study 2) of the same compound?
Answer: The value was ~ 4 h.

Question: What about the “Dose linearity of plasma pharmacokinetics” value ([3]; single dosing of 5 mg, 7 mg and 10 mg) of the same compound?
Answer: Its value is “generally linear”.

Question: What about the “Evaluable patients with a reduction in tumor size” value [4] of the same compound?
Answer: Its value is 65%.

Question: What about the “Grade 3/4 fatigue, patients” value ([5]; 18 patients) of the same compound?
Answer: The value was 28%.

Question: And the “Grade 3/4 hypertension, patients” value ([5]; 18 patients)?
Answer: Its value is 33%.

Question: What about the “Grade 3/4 fatigue, patients” value ([5]; Study 1) of the same compound?
Answer: The value was 42%.

Question: What about the “Treatment-related fatigue, all grades” value ([5]; Study 1 (N = 12)) of the same compound?
Answer: Its value is 10 (83) n (%).

Question: And the “Treatment-related fatigue, grade 3/4” value ([5]; Study 1 (N = 12))?
Answer: The value was 5 (42) n (%).

Question: And the “Treatment-related fatigue, all grades” value [5, 8]?
Answer: Its value is 5 (83) n (%).

Question: And the “Treatment-related fatigue, grade 3/4” value [5, 8]?
Answer: The value was 0 n (%).

Question: And the “Anorexia, patients” value ([5]; treatment-related, 18 patients)?
Answer: Its value is 72%.

Question: What about the “Diarrhea, patients” value ([5]; treatment-related, 18 patients) of the same compound?
Answer: The value was 67%.

Question: And the “Hand–foot syndrome, patients” value ([5]; treatment-related, 18 patients)?
Answer: The value was 67%.

Question: And the “Hypertension, patients” value ([5]; treatment-related, 18 patients)?
Answer: The value was 61%.

Question: And the “Fatigue, all grades” value ([5]; treatment-related, pooled Study 1 and Study 2, N = 18)?
Answer: The value was 15 (83) n (%).

Question: And the “Anorexia, all grades” value [5, 9]?
Answer: Its value is 13 (72) n (%).

Question: And the “Constipation, all grades” value [5, 9]?
Answer: Its value is 7 (39) n (%).

Question: What about the “Diarrhea, all grades” value [5, 9] of the same compound?
Answer: The value was 12 (67) n (%).

Question: And the “Epistaxis, all grades” value [5, 9]?
Answer: The value was 5 (28) n (%).

Question: What about the “Hand–foot syndrome, all grades” value [5, 9] of the same compound?
Answer: The value was 12 (67) n (%).

Question: And the “Hand–foot syndrome, grade 3/4” value [5, 9]?
Answer: Its value is 1 (6) n (%).

Question: What about the “Headache, all grades” value [5, 9] of the same compound?
Answer: Its value is 4 (22) n (%).

Question: And the “Hoarseness, all grades” value [5, 9]?
Answer: The value was 9 (50) n (%).

Question: What about the “Hypertension, all grades” value [5, 9] of the same compound?
Answer: Its value is 11 (61) n (%).

Question: What about the “Nausea, all grades” value [5, 9] of the same compound?
Answer: The value was 4 (22) n (%).

Question: And the “Rash, all grades” value [5, 9]?
Answer: Its value is 6 (33) n (%).

Question: What about the “Stomatitis, all grades” value [5, 9] of the same compound?
Answer: The value was 10 (56) n (%).

Question: What about the “Fatigue (all grades), patients” value ([5]; treatment-related, two studies, 18 patients) of the same compound?
Answer: The value was 83%.

Question: And the Anemia ([5]; two phase I studies)?
Answer: The Anemia was “not reported as an adverse event”.

Question: What about the “Hemoglobin change in treated patients” value [6] of the same compound?
Answer: The value was “Elevation of hemoglobin”.

Question: Which results are given for `CNC(=O)c1cc(Oc2ccc(NC(=O)Nc3ccc(Cl)c(C(F)(F)F)c3)cc2)ccn1` [sorafenib]?
Answer: Hemoglobin change in treated patients [6]: Elevation of hemoglobin; Hypothyroidism and thyroid dysfunction, patients [7]: ~ 20%

Question: Which “Hemoglobin change in treated patients” value [6] does the source give for `CCN(CC)CCNC(=O)c1c(C)[nH]c(/C=C2\C(=O)Nc3ccc(F)cc32)c1C` [sunitinib] here?
Answer: The value was “Elevation of hemoglobin”.

Question: And the “Hypothyroidism and thyroid dysfunction, patients” value [7]?
Answer: The value was 36–85%.
